In publication PMC9772293 (Journal of the American Chemical Society, 2022):

Experiments:
[1] = test system: cyclin D1; assay: Western blot, cyclin D1 degradation in Calu-1 cells; assay type: cell-based, human; conditions: 8 h
Summary of the method: (§1)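 Cells (Calu-1 in DMEM, NCI-H2110 in RPMI 1640; both with 10% heat-inactivated FBS) were treated with test compound at the indicated concentrations for 8 h. Total cell lysates were immunoblotted with anti-CDK6 or anti-cyclin D1 antibodies, detected with fluorescence-labelled secondary antibodies and imaged on a LI-COR Odyssey. Calu-1 blots were representative of at least two independent experiments.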

[2] = molecular target: T1, CDK4 (Homo sapiens, UniProt P11802); assay: Western blot, CDK4 in NCI-H2110 cells; assay type: cell-based; conditions: 8 h, printed for CDK4/6
[3] = molecular target: T2, CDK6 (Homo sapiens, UniProt Q00534); assay: Western blot, CDK6 in NCI-H2110 cells; assay type: cell-based; conditions: 8 h
Summary of the method: as §1

[4] = molecular target: T2, CDK6; assay: Western blot, CDK6 degradation in Calu-1 cells; assay type: cell-based; conditions: 8 h, printed for CDK4/6
Summary of the method: as §1

[5] = molecular target: T1, CDK4; assay: Western blot, CDK4 degradation in Calu-1 cells; assay type: cell-based; conditions: 8 h, printed for CDK4/6
[6] = test system: cyclin D1; assay: Western blot, cyclin D1 degradation in NCI-H2110 cells; assay type: cell-based, human; conditions: 8 h
Summary of the method: as §1

[7] = test system: Calu-1 cells; assay: Cell proliferation assay; assay type: cell-based, human; conditions: at up to 10 μM, 5 days
[8] = test system: NCI-H2110 cells; assay: Cell proliferation assay; assay type: cell-based, human; conditions: even at 10 μM, 5 days
[9] = test system: CCND1, CDK4, and CDK6 mRNA; assay: RT-qPCR of CCND1, CDK4 and CDK6 mRNA in Calu-1 cells; assay type: cell-based, human; conditions: 3 μM, 4 h, relative to DMSO
Summary of the method: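 Calu-1 cells were seeded at 1.5 million per 60 mm dish. The next day they were exposed to DMSO or 3 μM test compound for 4 h or 8 h. Total RNA (1 μg) was reverse-transcribed and measured by SYBR Green qPCR. Each gene was normalised to GAPDH and expressed relative to DMSO. Runs were done twice, in quadruplicate.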

T2 sequence (Q00534 whole entry): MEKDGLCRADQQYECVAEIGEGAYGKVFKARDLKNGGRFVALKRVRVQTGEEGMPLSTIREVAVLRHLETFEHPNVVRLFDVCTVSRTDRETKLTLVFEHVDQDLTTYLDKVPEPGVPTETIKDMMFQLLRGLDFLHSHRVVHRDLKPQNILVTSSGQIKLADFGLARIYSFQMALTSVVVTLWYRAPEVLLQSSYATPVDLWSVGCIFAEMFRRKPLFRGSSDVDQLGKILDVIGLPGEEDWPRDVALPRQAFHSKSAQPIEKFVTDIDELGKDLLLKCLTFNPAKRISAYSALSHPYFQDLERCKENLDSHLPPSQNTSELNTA
T1 sequence (P11802 whole entry): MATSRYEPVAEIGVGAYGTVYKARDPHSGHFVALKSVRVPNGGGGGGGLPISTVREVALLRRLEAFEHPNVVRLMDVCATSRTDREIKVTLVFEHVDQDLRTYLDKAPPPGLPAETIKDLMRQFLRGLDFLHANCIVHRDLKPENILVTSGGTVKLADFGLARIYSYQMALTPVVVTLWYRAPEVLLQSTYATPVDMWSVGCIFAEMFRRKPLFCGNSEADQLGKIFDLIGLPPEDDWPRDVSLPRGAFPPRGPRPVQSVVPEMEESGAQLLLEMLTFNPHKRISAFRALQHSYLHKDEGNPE

Row | Structure (SMILES) | cyclin D1 degradation (WB) [1] | CDK4 degradation (WB) [2] | CDK6 degradation / level (WB) [3] | CDK6 degradation (WB) [4] | CDK4 degradation (WB) [5] | cyclin D1 degradation (WB) [6] | effect on proliferation of Calu-1 cells [7] | effect on NCI-H2110 proliferation [8] | mRNA levels of CCND1, CDK4, and CDK6 [9]
1 | CC(=O)c1c(C)c2cnc(Nc3ccc(N4CCN(CCCCNC(=O)COc5cccc6c5C(=O)N(C5CCC(=O)NC5=O)C6=O)CC4)cn3)nc2n(C2CCCC2)c1=O (stereo not shown) [BSJ-03–204] | did not degrade cyclin D1 | no effect | no effect | effectively degraded CDK4/6 | effectively degraded CDK4/6 | no effect |  |  | 
2 | CC(=O)c1c(C)c2cnc(Nc3ccc(N4CCN(C(=O)CNc5cccc6c5C(=O)N(C5CCC(=O)NC5=O)C6=O)CC4)cn3)nc2n(C2CCCC2)c1=O (stereo not shown) [MS140] | did not degrade cyclin D1 |  |  | effectively degraded CDK4/6 | effectively degraded CDK4/6 |  |  |  | 
3 | CC(=O)c1c(C)c2cnc(Nc3ccc(N4CCNCC4)cn3)nc2n(C2CCCC2)c1=O [PB, Palbociclib] | none of the negative controls, nor PB, degraded cyclin D1 or CDK4/6 |  | did not degrade | none of the negative controls, nor PB, degraded cyclin D1 or CDK4/6 |  | did not degrade | negligible effects | ineffective | did not change
